From PubChem
This excerpt belongs to a sample that is enriched for hits.
STK33 kinase inh: inhibitors of purified STK33 kinase, primary screen, biochemical, ADP-Glo luminescence, homogeneous, cell-free; Serine/threonine-protein kinase 33 (Homo sapiens), Q9BYT3; MBP phosphorylation; inhibition, % at 10 µM; 0.073% of 320,000 active; AID 2661, 2010;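 active means inhibition at or above 25%, using the most active replicate where run in duplicate; inactive means inhibition below 25%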
GSK3 alpha inh: blockers of GSK3A enzyme activity – biochemical, luminescence, cell-free homogeneous, HTS, primary screen; GSK-3 alpha kinase, ADP-Glo luminescence, 60 min; 0.1% of 320,000 active; AID 2650, 2010; Glycogen synthase kinase-3 alpha (Homo sapiens), P49840; inhibition, % at 10 µM;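 active means more than half of replicates show inhibition above 20%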;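 further: GST-tagged GSK-3 alpha with peptide substrate and 25 µM ATP; 0% = DMSO neutral wells and 100% = GW8510 positive control wells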
Target sequence (P49840 whole entry, looked up): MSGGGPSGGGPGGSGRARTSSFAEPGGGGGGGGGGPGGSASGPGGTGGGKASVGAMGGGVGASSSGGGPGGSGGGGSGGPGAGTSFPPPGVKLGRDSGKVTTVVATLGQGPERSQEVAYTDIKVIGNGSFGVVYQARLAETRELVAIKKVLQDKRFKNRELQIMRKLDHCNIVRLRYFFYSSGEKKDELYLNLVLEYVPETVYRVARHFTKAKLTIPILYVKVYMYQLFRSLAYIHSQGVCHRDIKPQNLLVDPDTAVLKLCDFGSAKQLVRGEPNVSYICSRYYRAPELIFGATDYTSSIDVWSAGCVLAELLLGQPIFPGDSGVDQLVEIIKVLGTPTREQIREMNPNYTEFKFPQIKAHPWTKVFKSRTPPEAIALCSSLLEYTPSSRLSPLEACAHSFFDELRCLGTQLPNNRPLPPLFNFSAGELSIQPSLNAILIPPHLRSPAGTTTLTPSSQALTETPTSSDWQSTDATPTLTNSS
GSK3beta inhib: human GSK3beta kinase inhibitors, primary screen, biochemical, cell-free homogeneous, HTS. GST-GSK3beta kinase, ADP-Glo luminescence, 60 min; stronger effect = lower value. activity score (negative = inhibition), % at 10 µM. 0.038% of 300,000 active. AID 2097, 2009;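 active means more than half of replicate wells score below -50%, meaning over 50% inhibition versus plate controls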;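 further: 0% = median DMSO wells and -100% = median GW8510 positive control wells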
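Test system – GST-tagged human GSK3beta kinase, cell-free · Incubation – 60 min enzyme reaction, room temperature · Signal – ADP-Glo luminescence · Also added – peptide substrate and ATP at 25 µM · Controls – DMSO neutral wells and GW8510 at 20 µM as positive · Buffer or medium – Tris/MgCl2 kinase buffer · Measure – Luminescence-derived activity versus plate DMSO and GW8510 wells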
CDK5 p35 inh: inhibitors of human CDK5/p35 kinase, primary screen, biochemical, single concentration; Recombinant CDK5/p35, ADP-Glo luminescence, 60 min; inhibition, % at 10 µM; 0.01% of 330,000 active; AID 488839, 2010;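 active means highest replicate inhibition of at least 50% and at least 75% of replicates reaching 50%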;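 further: plate controls were DMSO neutral control for no effect and GW8510 at 10 µM for full effect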
DYRK1A inh: rat Dyrk1A kinase inhibitors, primary screen, biochemical, single point, plate reader | Dual specificity tyrosine-phosphorylation-regulated kinase 1A (Rattus norvegicus), Q63470 | ADP-Glo luminescence, NFATc1 peptide | inhibition, % at 12.5 µM | 0.43% of 310,000 active | AID 504441, 2011; in the data active means inhibition above about 50%;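 further: plate controls were vehicle with enzyme for no effect and no enzyme for full effect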
Dyrk1A artifact: ADP-Glo luciferase interference without Dyrk1A, dose response, artefact control for Dyrk1A inhibitor project, biochemical, luminescence, cherry-pick, set 02; AC50, µM (series often up to 12 µM), for the others: at the highest dose activity change, negative = inhibition; AID 588348, 2011; ADP-Glo luciferase artifact assay, no Dyrk1A; 1,300 tested, under 10 active; shares compounds with DYRK1A inh;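 active means fitted half-maximal dose AC50 no more than ten times the top valid tested dose, with luminescence dropping as dose rises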
Starred values were filed as active, the others as inactive; x = no result given.

SMILES	STK33 kinase inh	GSK3 alpha inh	GSK3beta inhib	CDK5 p35 inh	DYRK1A inh	Dyrk1A artifact
Nc1[nH]n2c(=O)cc(-c3ccccc3)nc2c1N=Nc1ccc(S(N)(=O)=O)cc1	0	3	-1	3	64*	7%
CCN1C=CC(=C2C(=O)c3ccccc3C2=O)C=C1	28*	3	-5	7	57*	3%
O=C(O)c1cccc2c1/C(=N/O)c1ccccc1-2	4	2	1	-3	81*	9%
O=C(Nc1ccc(C(=O)N2CCOCC2)cc1)C1CCCC1	x	x	x	2	-2	x
O=C1Nc2ccc([N+](=O)[O-])cc2OC1CCN1CCN(Cc2ccc3c(c2)OCO3)CC1 (stereo unspecified)	0	-2	-1	0	2	x
Cc1ccc(-c2cc(O)cc3sc(=O)oc23)cc1C	0	x	0	-2	54*	9%
COc1cc(/C=N/n2c(-c3cc(C)[nH]n3)n[nH]c2=S)cc(OC)c1OC	0	8	-3	1	-8	x
O=[N+]([O-])c1cccc(S(=O)(=O)N/N=C/c2ccc(O)cc2)c1	1	-4	5	0	x	x
CCN1CCN(CCCNC(=O)c2cc3cc4ccc(OC)cc4nc3o2)CC1	0	4	-9	-2	88*	7%
NC1=NC(=O)/C(=C\c2ccco2)S1	3	3	-1	2	47	x
CCc1nc(Nc2cccc(O)c2)c2oc3ccccc3c2n1	5	2	-1	-1	62*	10%
O=C(O)c1ccc(N=Nc2c(O)[nH]c3cc(Cl)ccc23)cc1	2	28	-27	4	x	x
CCn1c(CC(=O)Nc2ccccc2F)nnc1SCC(=O)NC1CCCC1	-1	-2	0	-1	-1	x
CC(C)CC(NC(=O)C1CCC(C)CC1)C(=O)Nc1ccc2c(c1)OCCO2 (stereo unspecified)	2	-4	0	0	56*	12%
O=C(O)/C=C/c1ccc(O)cc1	0	2	3	1	57*	9%
C[N+](C)(CCOc1ccccc1)Cc1ccccc1 (tested in a mixture with another compound)	1	10	-3	-2	92*	7%
Cc1cc(=O)oc2ccc(OC(=O)c3cccc(S(=O)(=O)N4CCOCC4)c3)cc12	1	1	-1	0	54*	5%
COC(=O)c1nccc2c1[nH]c1ccccc12	5	3	-2	2	66*	9%
O=C1C=C(c2ccc3c(c2)OCO3)CCC1	0	-2	-14	-1	66*	9%
O=C(O)CCC(=O)Nc1ccc(N2CCCCCC2)cc1	-1	-3	4	0	53*	8%
CC(=O)/C(N=Nc1ccc(-n2ccc(C(F)(F)F)n2)cc1)=C(\C)O	-1	0	1	0	-8	x
COc1cc(C(C)=O)ccc1Oc1ncnc2c1cnn2-c1ccccc1	1	-1	2	-3	62*	8%
COCCN=C1N[C@@H](c2cccc(C(F)(F)F)c2)C(C(=O)OC)=C(C)N1Cc1ccccc1	0	5	-2	-1	57*	8%
Cc1ccc(C2C(C#N)=C(N)Oc3cc(C)oc(=O)c32)o1 (stereo unspecified)	-4	-3	1	0	-6	x
COc1ccccc1-c1sc2ccccc2c1C#Cc1ccc(N(C)C)cc1	0	-2	x	1	51*	8%
SMILES	STK33 kinase inh	GSK3 alpha inh	GSK3beta inhib	CDK5 p35 inh	DYRK1A inh	Dyrk1A artifact
CCCn1c(SCC(=O)N(CC)c2c(N)n(Cc3ccccc3)c(=O)[nH]c2=O)nnc1-c1ccncc1	x	x	x	-9	1	x
O=C1C(C=NCc2cccnc2)=C(O)c2ccccc21	x	x	-2	2	5	x
Nc1nc(N)c2c(ccc3nccc32)[nH]1	1	0	-2	3	55*	8%
Cc1cc(C(=O)NC2CC(C)(C)Cc3c2cnn3-c2ccccc2C)c(C)o1 (stereo unspecified)	1	6	3	0	4	x
COc1ccc(C(=O)O/N=C(/c2ccccc2)c2ccncc2)cc1	-2	2	1	1	-5	x
Cc1nonc1C(=O)N/N=C/c1ccc(O)c(O)c1	3	5	5	6	15	x
Cc1cc(C)n(CCC(=O)N=Nc2c(O)[nH]c3ccccc23)n1	-1	8	0	-2	-4	x
COc1ccc(C(=O)c2sc(Nc3ccccc3)nc2N)cc1	2	28	-1	6	-1	x
CCCCC(CC)CO (stereo unspecified)	x	x	x	-1	-6	x
Cc1ccc2c(c1)C(=C(C#N)C#N)CCN2	x	x	x	4	61*	9%
O=C1NC(=S)SC1=Cc1cc(Br)ccc1O	x	x	x	0	84*	13%
CC(C)c1ccc(/C=C/C(=O)Nc2nc3ccc([N+](=O)[O-])cc3s2)cc1	-1	-3	2	0	24	x
CN1CCN(CCNC(=O)c2ccc3nc(-c4ccc(F)cc4)c(-c4ccc(F)cc4)nc3c2)CC1	-2	0	-4	-1	-4	x
N#C/C(=N\Nc1cccc([N+](=O)[O-])c1)C(=O)c1ccc(Br)cc1	0	8	2	1	78*	7%
Nc1c(C(=O)NCc2ccccc2)nnn1Cc1ccccc1	0	-3	7	0	60*	10%
O=C(NNC1=C(C(=O)C(F)(F)F)CCC1)c1ccccc1O	2	-2	1	-1	56*	10%
O=C1CC(c2ccc(S(=O)(=O)NC3CC3)cc2)CN1 (stereo unspecified)	-1	-1	-8	-1	58*	10%
COC(=O)c1c(-c2ccccc2Cl)noc1/C=C/N(C)C	-2	2	2	-2	-4	x
COc1cccc(Cn2nnc(C(=O)NCCc3ccc(Cl)cc3)c2N)c1	-4	-1	4	0	56*	9%
O=C1N=C(N2CCOCC2)S/C1=C/c1cccs1	-1	1	3	1	25	x
Oc1ccc2c(c1)oc1cc(O)ccc12	12	53*	3	13	90*	11%
O=C(O)/C=C/c1ccc2noc(-c3ccccc3)c2c1	24	5	-1	3	70*	11%
O=S(=O)(Nc1c(S(=O)(=O)c2ccccc2)c2nc3ccccc3nc2n1C1CCCCC1)c1ccccc1	0	2	-1	1	75*	10%
